Structures are written as SMILES.

The test system of experiment [1] is Mus musculus. Nature of the experiment: Effect on Arachidonic Acid-Induced Mouse Ear Inflammation expressed as percent inhibition of MPO at 500 ug/ear of topical administration.
Experiment [2] concerns Mus musculus. Nature of the experiment: Dose required to inhibit 50% of arachidonic acid-induced inflammation after topical administration obtained from dose-response curves. It is filed as functional.
Experiment [3] has as its system Mus musculus. Nature of the experiment: Effect on Arachidonic Acid-Induced Mouse Ear Inflammation expressed as percent inhibition of MPO at 50 mg/kg of oral administration. It counts as functional. The method in brief: (§1)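 Balb/c mice (20 g; N=6-10 vehicle, typically 5-6 per drug group) dosed intragastrically with compound in distilled water. Thirty minutes later, 1.0 mg arachidonic acid in 20 µL cold acetone applied to left ear. Ear thickness measured 1 h later. Left ears then harvested and MPO activity read spectrophotometrically (Bradley method). ED50 from multiple dose–response studies (4–5 doses) by linear regression.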

The target in experiment [4] is Leukotriene B4 receptor 1 (Homo sapiens, UniProt Q15722). As to the kind of experiment: Inhibition of [3H]LTB4 binding to human neutrophils. The method in brief: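 Intact human PMNs (10^6; >90% neutrophils, >95% viable) incubated with 0.2 nM [3H]LTB4 for 20 min at 0 °C in Hanks balanced salt solution with 0.1% ovalbumin. Compound tested at 0.1 nM–10 µM; nonspecific binding defined with 1 µM unlabeled LTB4. Bound ligand separated by filtration and counted by scintillation. Duplicate curves of 5–8 concentrations, at least two assays.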

Experiment [5] has as its system Mus musculus. As to the kind of experiment: Dose required to inhibit 50% of arachidonic acid-induced inflammation after oral administration obtained from dose-response curves. It counts as functional. The method in brief:
as §1

Experiment [6] has as its system Mus musculus. Nature of the experiment: Effect on Arachidonic Acid-Induced Mouse Ear Inflammation expressed as percent inhibition of MPO at 25 mg/kg of oral administration. It is filed as functional. An outline of the steps:
as §1

Experiment [7] relates to Mus musculus. Nature of the experiment: Effect on Arachidonic Acid-Induced Mouse Ear Inflammation expressed as percent inhibition of MPO at 50 ug/ear of topical administration. It is filed as functional.
Experiment [8] has as its target T1, Polyunsaturated fatty acid 5-lipoxygenase (Rattus norvegicus, UniProt P12527).
T1 sequence (P12527 whole entry): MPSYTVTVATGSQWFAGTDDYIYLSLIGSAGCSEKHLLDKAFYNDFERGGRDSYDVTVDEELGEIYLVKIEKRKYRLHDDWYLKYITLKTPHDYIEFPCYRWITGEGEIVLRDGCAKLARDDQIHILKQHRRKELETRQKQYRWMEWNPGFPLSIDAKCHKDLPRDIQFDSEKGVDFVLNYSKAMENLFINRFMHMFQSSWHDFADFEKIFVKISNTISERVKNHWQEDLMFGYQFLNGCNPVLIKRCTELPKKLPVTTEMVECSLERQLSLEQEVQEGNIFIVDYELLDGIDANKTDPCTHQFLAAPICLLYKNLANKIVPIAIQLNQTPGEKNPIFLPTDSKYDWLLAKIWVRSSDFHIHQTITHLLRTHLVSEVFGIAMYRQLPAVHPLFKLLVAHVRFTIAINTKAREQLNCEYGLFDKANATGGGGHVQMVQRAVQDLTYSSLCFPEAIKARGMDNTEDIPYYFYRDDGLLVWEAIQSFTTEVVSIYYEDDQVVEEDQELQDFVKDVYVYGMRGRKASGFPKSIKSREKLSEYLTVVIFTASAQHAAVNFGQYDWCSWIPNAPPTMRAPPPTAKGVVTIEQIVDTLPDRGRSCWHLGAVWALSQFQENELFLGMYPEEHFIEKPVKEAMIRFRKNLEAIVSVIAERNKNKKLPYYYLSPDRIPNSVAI
As to the kind of experiment: Concentration required to inhibit RBL-1 supernatant 5-lipoxygenase.

Experiment [9] deals with Cysteinyl leukotriene receptor 1 (Homo sapiens, UniProt Q9Y271). Nature of the experiment: Inhibitory concentration LTB4 with [3H]LTD4 in LTD4 receptor binding assay.
For a further experiment, the species on record is Homo sapiens. Nature of the experiment: Concentration required to block LTB4 induced degranulation in human PMNs. It counts as functional. An outline of the steps: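 Washed human PMNs (10^6, isolated by Ficoll-Hypaque, dextran sedimentation, hypotonic lysis) in 1 mL Earls balanced salt solution with 20 mM HEPES, 0.1% ovalbumin. Preincubated 10 min with 5 µg/mL cytochalasin B, then compound or vehicle 5 min at 37 °C, then 100 nM LTB4 for 3 min. Supernatant MPO measured kinetically at 460 nm (o-dianisidine/H2O2, pH 6.0). Four curves of 5–7 concentrations; mean IC50 ± SEM.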

Experiment [10] deals with Mus musculus. As to the kind of experiment: Effect on Arachidonic Acid-Induced Mouse Ear Inflammation expressed as percent inhibition of MPO at 1000 ug/ear of topical administration. It is filed as functional.

Chain of Leukotriene B4 receptor 1 (Q15722 whole entry): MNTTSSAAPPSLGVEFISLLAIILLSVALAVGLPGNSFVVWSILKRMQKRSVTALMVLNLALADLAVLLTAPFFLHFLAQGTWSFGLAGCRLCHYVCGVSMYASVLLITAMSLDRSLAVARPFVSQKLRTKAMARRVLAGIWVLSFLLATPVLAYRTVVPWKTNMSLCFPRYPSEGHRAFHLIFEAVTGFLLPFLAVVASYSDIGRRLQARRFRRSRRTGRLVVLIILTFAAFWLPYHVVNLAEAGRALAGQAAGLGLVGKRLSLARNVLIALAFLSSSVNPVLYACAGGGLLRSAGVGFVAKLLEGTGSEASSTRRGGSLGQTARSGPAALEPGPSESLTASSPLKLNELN
Chain of Cysteinyl leukotriene receptor 1 (Q9Y271 whole entry, looked up): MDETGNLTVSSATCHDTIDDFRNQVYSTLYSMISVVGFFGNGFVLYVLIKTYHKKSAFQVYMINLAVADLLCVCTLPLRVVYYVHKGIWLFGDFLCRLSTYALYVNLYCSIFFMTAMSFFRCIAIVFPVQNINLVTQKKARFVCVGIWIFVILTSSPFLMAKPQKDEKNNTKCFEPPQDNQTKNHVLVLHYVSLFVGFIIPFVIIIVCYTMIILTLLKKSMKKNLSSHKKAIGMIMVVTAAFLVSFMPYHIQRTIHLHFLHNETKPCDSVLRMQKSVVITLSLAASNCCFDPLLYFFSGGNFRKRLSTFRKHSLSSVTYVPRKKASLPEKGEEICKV

`COc1ccc(CCCCCCCCOc2ccc(C[S+]([O-])c3cccc(N)c3)nc2/C=C/C(=O)O)cc1` (stereo not drawn) gave an Inhibition in the experiment on Mus musculus [1] of 55%. In addition, the ED50 in the experiment on Mus musculus [2] came to 350 ug ear-1. In the experiment with Mus musculus [3], the inhibition in vivo at 50 mg/kg turned out to be 0%.
`O=C(O)/C=C/c1nc(CSc2c(Cl)cccc2Cl)ccc1OCCc1ccc(Cl)cc1` showed a Ki in experiment [4] of 1.3 nM.
Take `O=C(O)/C=C/c1nc(CSc2c(Cl)cccc2Cl)ccc1OCCc1ccccc1` [TICOLUBANT]: the ED50 in the experiment on Mus musculus [5] came out at 14.8 mg/kg; with Mus musculus [2], 8 ug ear-1. In the experiment on Mus musculus [6], this molecule had an inhibition in vivo at 25 mg/kg of 70%. This molecule also showed an Inhibition with Mus musculus [7] of 83%. Also, the IC50 in [8] amounted to 8200 nM; in experiment [9], 16800 nM; in the experiment listed under Homo sapiens it was 53 nM. The same molecule came in with a Ki in experiment [4] of 0.78 nM.
In turn, `COc1ccc(CCCCCCCCOc2ccc(CSCc3cccc(C(=O)O)c3)nc2/C=C/C(=O)O)cc1` displayed an Inhibition in the experiment on Mus musculus [1] of 69%. In the experiment with Mus musculus [2], this molecule gave an ED50 of 390 ug ear-1. The same molecule returned an inhibition in vivo at 50 mg/kg in the experiment with Mus musculus [3] of 0%.
The molecule `O=C(O)/C=C/c1nc(CSc2c(Cl)cccc2Cl)ccc1OCCCc1ccccc1` yielded a Ki in experiment [4] of 1.4 nM. That is a single-digit nanomolar value.
On to `COc1ccc(CCCCOc2ccc(CSc3c(Cl)cccc3Cl)nc2/C=C/C(=O)O)cc1`, for which the ED50 in the experiment with Mus musculus [5] was 57.6 mg/kg. Also, at 50 mg/kg the inhibition in vivo with Mus musculus [3] was 54%. The molecule further returned a Ki in experiment [4] of 1.5 nM. In the experiment on Mus musculus [10], this molecule gave an Inhibition of 82%.
`COc1ccc(CCCCOc2ccc(CSc3ccccc3)nc2/C=C/C(=O)O)cc1`: 50 mg/kg produced 26% inhibition in vivo in the experiment on Mus musculus [3]. The Ki in experiment [4] was 2.8 nM. In the experiment with Mus musculus [10], this molecule showed an Inhibition of 49%.
With `COc1ccc(CCOc2ccc(CSc3c(Cl)cccc3Cl)nc2/C=C/C(=O)O)cc1`, the Ki in experiment [4] was found to be 1.2 nM. In other words, the single-digit nanomolar range.
Still for that read-out and setting: in the case of `O=C(O)/C=C/c1nc(CSc2c(Cl)cccc2Cl)ccc1OCc1ccc(F)cc1` it was 12 nM.
`O=C(O)/C=C/c1nc(CSc2c(Cl)cccc2Cl)ccc1OCCc1ccc(F)cc1`: in the experiment on Mus musculus [5], the ED50 came to 14.1 mg/kg. 25 mg/kg produced 75% inhibition in vivo in the experiment on Mus musculus [6]. In [4], the inhibitory constant (Ki) stood at 1.5 nM.

Usually Inhibition stands for how much of the control response was suppressed. A higher Inhibition goes with a strong effect. Usually inhibition in vivo stands for the drop in the measured response relative to a control, in per cent. Higher therefore signals a response far below the control. As usually defined, the Ki is a dissociation constant, usually derived from enzyme kinetics or from competition with a known ligand. Lower therefore signals higher affinity. By IC50 is commonly meant the concentration that inhibits the measured activity by half. Low values mean greater potency in that assay, high ones weaker potency in that assay.

These data come from ChEMBL document CHEMBL1129796, “(E)-3-[6-[[(2,6-dichlorophenyl)thio]methyl]-3-(2-phenylethoxy)-2- pyridinyl]-2-propenoic acid: a high-affinity leukotriene B4 receptor antagonist with oral antiinflammatory activity” (J Med Chem, 1996).
